Measurements published in ChEMBL document CHEMBL3352428, “Successes and challenges in phenotype-based lead discovery for prion diseases” (J Med Chem, 2014).

Assays:
[1] = AUC in mouse brain at 40 mg/kg, po administered as single dose; type: ADME, organism-based; set-up: dose 40 mg/kg, route oral
[2] = Inhibition of mouse RML prion protein infected in mouse ScN2a-cl3 cells after 5 days; type: cell-based; details: N2a-cl3, 120 h
[3] = Drug concentration at steady state in mouse brain assessed as total compound level in brain homogenates at 80 mg/kg/day, po measured after 3 days; type: ADME, organism-based; set-up: route oral; details: brain homogenate, read-out: Css
In short: (§1)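 Mice received compound mixed into a liquid rodent diet for 3 days at about 40, 80, 130 or 210 mg kg-1 day-1. Plasma and brain were collected at the end of the last dosing cycle, at a single time point, and analysed as in the single-dose PK studies. Values are total drug in brain homogenate and are treated as pseudo-steady-state concentrations.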

[4] = Drug concentration at steady state in mouse brain assessed as total compound level in brain homogenates at 210 mg/kg/day, po measured after 3 days; type: ADME, organism-based; set-up: route oral; details: brain homogenate, read-out: Css; in short: as §1
[5] = Drug concentration at steady state in mouse brain assessed as total compound level in brain homogenates at 40 mg/kg/day, po measured after 3 days; type: ADME, organism-based; set-up: route oral; details: brain homogenate, read-out: Css; in short: as §1
[6] = Drug concentration at steady state in mouse brain assessed as total compound level in brain homogenates at 130 mg/kg/day, po measured after 3 days; type: ADME, organism-based; set-up: route oral; details: brain homogenate, read-out: Css; in short: as §1
[7] = Half life in FVB mouse plasma at 1 mg/kg, iv administered as single dose; type: ADME, organism-based; set-up: dose 1 mg/kg, route intravenous
In short: (§2)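 Female FVB mice were given a single dose, 1 mg/kg iv or 10 mg/kg po, and plasma and brain were analysed separately. Brain samples were whole-brain homogenate. Parameters came from concentration–time curves: Vss, clearance, half-life, Cmax, AUC, brain/plasma AUC ratio and bioavailability.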

[8] = Clearance in FVB mouse plasma at 1 mg/kg, iv administered as single dose; type: ADME, organism-based; set-up: dose 1 mg/kg, route intravenous; in short: as §2
[9] = Oral bioavailability in FVB mouse […] at 10 mg/kg administered as single dose; type: ADME, organism-based; details: plasma; in short: as §2
[10] = AUC in FVB mouse brain at 10 mg/kg, po administered as single dose; type: ADME, organism-based; set-up: dose 10 mg/kg, route oral
[11] = Half life in FVB mouse plasma at 10 mg/kg, po administered as single dose; type: ADME, organism-based; set-up: dose 10 mg/kg, route oral; in short: as §2
[12] = AUC in FVB mouse plasma at 1 mg/kg, iv administered as single dose; type: ADME, organism-based; set-up: dose 1 mg/kg, route intravenous
[13] = AUC in FVB mouse plasma at 10 mg/kg, po administered as single dose; type: ADME, organism-based; set-up: dose 10 mg/kg, route oral
[14] = Cmax in FVB mouse plasma at 1 mg/kg, iv administered as single dose; type: ADME, organism-based; set-up: dose 1 mg/kg, route intravenous; in short: as §2
[15] = Cmax in FVB mouse plasma at 10 mg/kg, po administered as single dose; type: ADME, organism-based; set-up: dose 10 mg/kg, route oral; in short: as §2
[16] = Cmax in FVB mouse brain at 10 mg/kg, po administered as single dose; type: ADME, organism-based; set-up: dose 10 mg/kg, route oral; in short: as §2
[17] = Unbound fraction in mouse brain; type: ADME, tissue-based
In short: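 The fraction unbound in mouse brain tissue was estimated with an in vitro brain tissue binding assay.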

[18] = Volume of distribution at steady state in FVB mouse plasma at 1 mg/kg, iv administered as single dose; type: ADME, organism-based; set-up: dose 1 mg/kg, route intravenous; details: read-out: Vdss; in short: as §2
[19] = Ratio of drug level in brain to plasma in FVB mouse brain at 10 mg/kg, po administered as single dose; type: ADME, organism-based; set-up: dose 10 mg/kg, route oral; details: brain and plasma, read-out: BPR; in short: as §2
[20] = system: Brain; assay: (§3) AUC in mouse brain at 10 mg/kg, po administered as single dose; type: ADME, organism-based; set-up: dose 10 mg/kg, route oral; details: in vivo
[21] = system: Cervus elaphus nelsoni; assay: Antiprion activity against elk PrpC protein infected in mouse chronic wasting disease model assessed as increase in mouse survival (reference value: 108 +/- 3 days)
[22] = system: Mus musculus; assay: Antiprion activity against mouse RML prion protein infected in mouse assessed as mouse survival at 210 mg/kg/day (reference value: 118 +/- 1 days); type: organism-based
[23] = system: Mus musculus; assay: Antiprion activity against mouse Scrapie prion protein ME7 infected in mouse assessed as mouse survival at 210 mg/kg/day (reference value: 126 +/- 2 days); type: organism-based
[24] = system: Plasma; assay: (§4) AUC in mouse plasma at 10 mg/kg, po administered as single dose; type: ADME, organism-based; set-up: dose 10 mg/kg, route oral; details: in vivo
[25] = system: Brain; assay: (§5) Cmax in mouse brain at 10 mg/kg, po administered as single dose; type: ADME, organism-based; set-up: dose 10 mg/kg, route oral; details: in vivo
[26] = as §3; type: ADME, organism-based; set-up: dose 10 mg/kg, route oral; details: brain
[27] = as §4; type: ADME, organism-based; set-up: dose 10 mg/kg, route oral; details: plasma
[28] = as §5; type: ADME, organism-based; set-up: dose 10 mg/kg, route oral; details: brain
[29] = system: Mus musculus; assay: Increase in survival in sc dosed mouse prion disease model assessed as increase in survival; type: functional
[30] = system: Mus musculus; assay: Increase in survival in sc dosed mouse prion disease model assessed as extension of survival relative to untreated control; type: functional

Cc1ccc(Nc2nc(-c3ccncc3)cs2)nc1
AUC [1]: 9.7 µM·h | EC50 [2]: 1600 nM

Cc1cccc(Nc2nc(-c3cc4ccccc4o3)cs2)n1
concentration at 72 h [3]: 2700 nM | AUC [1]: 65.4 µM·h | concentration at 72 h [4]: 3230 nM | concentration at 72 h [5]: 1310 nM | concentration at 72 h [6]: 3740 nM | EC50 [2]: 1500 nM

Cc1ccnc(Nc2nc(-c3ccc(-c4ccccn4)s3)cs2)c1
half-life [7]: 1.18 h | clearance [8]: 151 mL/min/kg | bioavailability [9]: 27.3% | AUC [10]: 4.54 µM·h | half-life [11]: 0.98 h | AUC [1]: 60.2 µM·h | AUC [12]: 0.3 µM·h | AUC [13]: 0.82 µM·h | Cmax [14]: 520 nM | Cmax [15]: 430 nM | Cmax [16]: 1620 nM | fraction unbound [17]: 0.08 | Vd [18]: 12.6 L/kg | Kp [19]: 5.53

Cc1ccc(Nc2nc(-c3ccc(-c4ccccn4)s3)cs2)nc1
AUC [1]: 4.6 µM·h | EC50 [2]: 1200 nM

Cc1cccc(Nc2nc(-c3ccc(-c4ccccc4)cc3)cs2)n1
half-life [7]: 2.16 h | clearance [8]: 15.3 mL/min/kg | AUC [20]: 9.78 µM·h | concentration at 72 h [3]: 19300 nM | bioavailability [9]: 40.3% | AUC [10]: 29.1 µM·h | half-life [11]: 4.65 h | AUC [1]: 303 µM·h | AUC [12]: 2.78 µM·h | Survival [21]: 237 days | Survival [22]: 204 days | concentration at 72 h [4]: 37400 nM | Survival [23]: 214 days | AUC [13]: 11.2 µM·h | concentration at 72 h [5]: 8700 nM | concentration at 72 h [6]: 31800 nM | Cmax [14]: 2490 nM | EC50 [2]: 1300 nM | AUC [24]: 6.99 µM·h | Cmax [15]: 1660 nM | Cmax [16]: 2450 nM | fraction unbound [17]: 0.08 | Vd [18]: 2.46 L/kg | Kp [19]: 2.6

COc1ccc(-c2csc(Nc3cc4ccccc4cn3)n2)cc1OC
concentration at 72 h [3]: 60 nM | AUC [1]: 6.3 µM·h | concentration at 72 h [4]: 320 nM | concentration at 72 h [5]: 30 nM | concentration at 72 h [6]: 140 nM

Cc1cccc(Cn2cc(-c3ccc(-c4cccnc4)cc3)cn2)n1
EC50 [2]: > 10000 nM

Cc1cccc(Nc2nc(-c3ccc(-c4cccnc4)cc3)cs2)n1
AUC [20]: 10.9 µM·h | EC50 [2]: 68 nM | AUC [24]: 15.6 µM·h | Cmax [25]: 2460 nM

Cc1cccc(Nc2nc(-c3ccc(-c4ccncc4)cc3)cs2)n1
AUC [20]: 1.68 µM·h | EC50 [2]: 87 nM | Cmax [25]: 500 nM

Cc1ccc(Nc2nc(-c3cc(-c4ccccc4)no3)cs2)nc1
concentration at 72 h [3]: 5390 nM | AUC [1]: 23.2 µM·h | concentration at 72 h [4]: 12600 nM | concentration at 72 h [5]: 880 nM | concentration at 72 h [6]: 23300 nM | EC50 [2]: 950 nM

O=C(Nc1nc(-c2ccc(-c3ccccc3)cc2)cs1)C1CC1
AUC [26]: 18.6 µM·h | AUC [27]: 12.7 µM·h | Cmax [28]: 4340 nM

C(=N/Nc1ccc(-c2cnco2)cc1)/c1ccncc1
half-life [7]: 0.22 h | clearance [8]: 76 mL/min/kg | bioavailability [9]: 24.8% | AUC [10]: 1.06 µM·h | half-life [11]: 1.01 h | AUC [12]: 0.83 µM·h | AUC [13]: 2.06 µM·h | Cmax [14]: 1760 nM | Cmax [15]: 830 nM | Cmax [16]: 460 nM | Vd [18]: 1.53 L/kg | Kp [19]: 0.51

Cc1cccc(Nc2nc(-c3ccc(-c4ccnn4C)cc3)cs2)n1
EC50 [2]: 89 nM

Cc1ccnc(Nc2nc(-c3ccncc3)cs2)c1
AUC [1]: 34.6 µM·h | EC50 [2]: 5000 nM

c1ccc2cc(Nc3nc(-c4ccncc4)cs3)ncc2c1
concentration at 72 h [3]: 80 nM | AUC [1]: 59.1 µM·h | concentration at 72 h [4]: 100 nM | concentration at 72 h [5]: 20 nM | concentration at 72 h [6]: 40 nM

O=C(CN1CCCC1)Nc1ccc(Cc2ccc(NC(=O)CN3CCCC3)cc2)cc1
Survival [29]: 20% | Activity [30]: 12%

Cc1cccc(Nc2nc(-c3ccc(N4CCOCC4)cc3)cs2)n1
EC50 [2]: 51 nM

c1ccc2cc(Nc3nc(-c4cc5ccccc5o4)cs3)ncc2c1
AUC [1]: 10.9 µM·h | EC50 [2]: 920 nM
